The list is not random: actives were taken first. Their share in the collection is about 1.1%.
HCV core dimer = HCV core protein dimerization inhibition. TR-FRET GST/Flag-core106 dimerization, 1536-well. inhibition, % at 5 µM. 300,000 compounds, 0.33% hits. AID 1899;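 active means inhibition above the mean of all tested compounds plus 3 SD, set per screening campaign, cut at about 45% in these data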
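Material: Tagged HCV core106 pair (GST and Flag) | Amount: GST-core106 13.5 nM, Flag-core106 17 nM | Medium: KF-containing HEPES buffer, pH 7.45, DTT, CHAPS, BSA | Reagent: Eu donor and XL665 acceptor anti-tag antibodies | Schedule: 4 h at 22.5 °C | Technique: Time-resolved FRET, ex 340 nm, em 617 and 671 nm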
DAGLB inh = blocks human DAGLB lipase activity; Q8NCG7; HEK293T DAGLB membrane lysate, EnzChek fluorogenic substrate; inhibition, % at 5.17 µM; 340,000 compounds, 0.059% hits; in the data active means inhibition above about 34%;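 further: 0% = enzyme with vehicle and 100% = wells lacking enzyme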
Target sequence (Q8NCG7 whole entry, looked up): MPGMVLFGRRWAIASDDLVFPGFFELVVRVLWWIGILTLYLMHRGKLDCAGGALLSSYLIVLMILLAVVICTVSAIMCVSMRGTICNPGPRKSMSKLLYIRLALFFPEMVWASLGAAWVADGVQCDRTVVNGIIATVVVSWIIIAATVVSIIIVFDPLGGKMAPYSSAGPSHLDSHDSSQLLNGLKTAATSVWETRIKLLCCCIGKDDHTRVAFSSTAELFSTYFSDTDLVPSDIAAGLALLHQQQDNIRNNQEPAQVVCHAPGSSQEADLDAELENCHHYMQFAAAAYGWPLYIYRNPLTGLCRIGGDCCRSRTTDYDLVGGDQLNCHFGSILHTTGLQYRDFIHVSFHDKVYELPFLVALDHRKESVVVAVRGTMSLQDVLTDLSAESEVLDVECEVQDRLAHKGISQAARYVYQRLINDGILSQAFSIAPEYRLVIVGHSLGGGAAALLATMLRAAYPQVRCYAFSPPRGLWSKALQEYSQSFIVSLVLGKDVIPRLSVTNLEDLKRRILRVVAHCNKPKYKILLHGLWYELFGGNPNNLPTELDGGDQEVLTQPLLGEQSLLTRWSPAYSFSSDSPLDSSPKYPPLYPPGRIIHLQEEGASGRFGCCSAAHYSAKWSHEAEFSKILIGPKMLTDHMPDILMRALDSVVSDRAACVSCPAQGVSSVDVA
MT1-MMP act inh = blocks activation of human MT1-MMP | P50281 | HT1080 RFP-PRO-GFP cells, GFP/RFP ratio fluorescence, overnight; percent of plate control window, DMSO zero | GFP/RFP ratio change, % at 20 µM | 360,000 compounds, 0.061% hits;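 active means GFP/RFP ratio change of at least 30% with cell ATP level not reduced by more than half and red fluorescence within 50% of control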
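Test system: HT1080 cells expressing an RFP-PRO-GFP fluorescent reporter construct / Compound dosing: single-point 20 µM compound, 1% DMSO / Schedule: cells overnight before dosing, compound overnight, 37 °C, 5% CO2 / Evaluation: GFP/RFP fluorescence ratio / Control set: DMSO and RFP-L50D-GFP cell wells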
Vif inh = HIV Vif inhibition; 340,000 compounds, 0.35% hits; inhibition, % at 7.49 µM; HEK293T cells, Vif self-association by quenched fluorescence, imaging, 24 h; in the data active means inhibition above about 50%, passing the limit was not always enough
NR2E3 ag-1 = activates human NR2E3 receptor. 360,000 compounds, 0.35% hits. Q9Y5X4. CHO-S Gal4-NCOR/VP16-NR2E3 two-hybrid, luciferase. inhibition of corepressor binding, % at 3.98 µM. AID 602229;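 active means inhibition above the mean of all tested compounds plus 3 SD, cut at about 70% in these data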;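 further: 0% = DMSO with NR2E3 transfected cells and 100% = cells lacking NR2E3 construct; higher means lower luciferase signal from less NR2E3 corepressor binding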
NR2E3 ag-2 = NR2E3 (human) agonism; GST-NR2E3/biotin-RetCOR TR-FRET, 1536-well; 320,000 compounds, 0.12% hits; Q9Y5X4; inhibition of corepressor binding, % at 4.78 µM;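 active means percent inhibition above the cutoff of mean plus 3 SD of all tested compounds, set per screening campaign, cut at about 20% in these data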;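 further: 0% = DMSO wells and 100% = biotin wells as full block of FRET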
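Test system – NR2E3–RetCOR corepressor complex · Quantity – NR2E3 fusion 1.35 nM · Buffer or medium – Tris pH 7.5 · Incubation – Compound–protein incubation for 5 h at 4 °C · Technique – TR-FRET, Eu(K)-anti-GST donor, streptavidin-D2 acceptor, ex 340, em 617/671 nm · Evaluation – percent inhibition of 671/617 nm emission ratio versus biotin and DMSO controls · Plate – 1536-well format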
* hit, by the source's call.

For CC(=O)c1ccc2c(c1)C1C(Cl)C(Sc3ccccc3[N+](=O)[O-])CC1C(c1ccccc1[N+](=O)[O-])N2 (stereo not given) the results were HCV core dimer 54*, DAGLB inh 7, MT1-MMP act inh -12, Vif inh -18, NR2E3 ag-1 -2 and NR2E3 ag-2 -6.
Cc1cc(/C=C2\C(=O)NC(=O)N(c3ccc(Cl)cc3)C2=O)c(C)n1-c1sc2c(c1C#N)CCCC2 was read as HCV core dimer 47*, DAGLB inh 24, MT1-MMP act inh -13, Vif inh -4, NR2E3 ag-1 -1 and NR2E3 ag-2 6.
Screening O=C1NC(=S)N(c2ccc(F)cc2)C(=O)/C1=C/c1ccco1 returned HCV core dimer 77* and NR2E3 ag-2 5.
`COc1ccc(OC)c(N2C(=O)/C(=C/c3ccco3)C(=O)NC2=S)c1` gave HCV core dimer 83* and NR2E3 ag-2 15.
`COC1C(O)C(C)OC(OC2C(Oc3cccc4c(O)c5c(=O)oc6ccc(C)c7c(=O)oc(c34)c5c67)OC(C)C(O)C2O)C1O` (stereo not given) gave DAGLB inh -2, MT1-MMP act inh 3, Vif inh 51* and NR2E3 ag-1 -29.
For CCS(=O)(=O)Nc1cccc(C(=C2CCCCC2)c2cnc[nH]2)c1 the results were HCV core dimer 9, DAGLB inh 1, MT1-MMP act inh 0, Vif inh 69*, NR2E3 ag-1 -19 and NR2E3 ag-2 6.
`CCn1nc(-c2ccccc2)nc2c(=O)n(C)c(=O)nc1-2` gave HCV core dimer 48*, DAGLB inh -31, MT1-MMP act inh 3, Vif inh 7, NR2E3 ag-1 89* and NR2E3 ag-2 41*.
CC(CC(C)(C)N1CC1)=NNC(=O)Nc1cccc2ccccc12 was read as DAGLB inh -1, MT1-MMP act inh 2, Vif inh 1 and NR2E3 ag-1 5.
For Cc1c(CCC(=O)N2C[C@H]3C[C@@H](C2)c2cccc(=O)n2C3)c(=O)oc2c(C)c(O)ccc12 the results were MT1-MMP act inh -2, Vif inh 9 and NR2E3 ag-1 8.
For CC(=O)NC1=C(N2CC2C)C(=O)C(NC(C)=O)=C(N2CC2C)C1=O (stereo not given) the results were DAGLB inh 0, MT1-MMP act inh 0, Vif inh 15 and NR2E3 ag-1 -36.
For CC(=O)c1ccc2c(c1)C1C(Cl)C(Sc3ccccc3[N+](=O)[O-])CC1C(c1ccccc1)N2 (stereo not given) the results were HCV core dimer 66*, DAGLB inh 5, MT1-MMP act inh 6, NR2E3 ag-1 11 and NR2E3 ag-2 -22.
Screening Cc1ccc(N2C(=O)/C(=C/c3ccc(CN(CCC#N)S(C)(=O)=O)o3)C(=O)NC2=S)cc1C returned HCV core dimer 51* and NR2E3 ag-2 1.
Screening Cc1ccc2c(c1)Oc1ccccc1N=C2 returned DAGLB inh -4, MT1-MMP act inh -5, Vif inh 0 and NR2E3 ag-1 14.
Screening CCn1c(=O)cc(OCC(=O)N2CCN(Cc3ccc4c(c3)OCO4)CC2)c2ccccc21 returned HCV core dimer 1, DAGLB inh 1, MT1-MMP act inh 1, Vif inh 67*, NR2E3 ag-1 -7 and NR2E3 ag-2 0.
`C[C@H]1CCC[C@@H](O)CCC/C=C/c2cc(O)cc(O)c2C(=O)O1` gave HCV core dimer -1, DAGLB inh 1, MT1-MMP act inh -14, Vif inh -5, NR2E3 ag-1 25 and NR2E3 ag-2 3.
Screening O=c1[nH]c(=S)n(Cc2ccco2)c(O)c1C=NCc1cccs1 returned HCV core dimer 55*, DAGLB inh 8, MT1-MMP act inh -4, Vif inh 12, NR2E3 ag-1 -7 and NR2E3 ag-2 -1.
CCCC[C@@H](C)C[C@@H](C)C(=O)N(C)[C@@H](CC(C)C)C(=O)N[C@H](C(=O)N(C)[C@H](C(=O)N1C[C@@H](O)C[C@H]1C(=O)N1C(=O)C=C[C@@H]1C)C(C)C)C(C)OC(C)=O (stereo not given in full) was read as DAGLB inh 1, MT1-MMP act inh -11, Vif inh -16 and NR2E3 ag-1 82*.
Cc1ccc(C[n+]2c(-c3ccc(C)cc3)cc(-c3ccc(C)cc3)cc2-c2ccc(C)cc2)cc1 was read as HCV core dimer -1, DAGLB inh 9, MT1-MMP act inh -35, Vif inh -5, NR2E3 ag-1 99* and NR2E3 ag-2 1.
`CC(=O)OC1CCC2(C)C(CCC3C4CC(N5CC5)C(C(C)=O)C4(C)CC(=O)C32)C1` (stereo not given) gave DAGLB inh -1, MT1-MMP act inh 2, Vif inh 5 and NR2E3 ag-1 14.
Screening Nc1ccc(CC(N)c2csc(Nc3ncccn3)n2)cc1 (stereo not given) returned MT1-MMP act inh 3, Vif inh -3 and NR2E3 ag-1 -33.
Screening CC(=O)OC1CCC2(C)C3CCC4(C)C(OC(C)=O)CCC4C3C(C)C2(O)C1 (stereo not given) returned DAGLB inh -46, MT1-MMP act inh 3, Vif inh 8 and NR2E3 ag-1 -33.
Screening Oc1c(Br)cc(Br)cc1Br returned DAGLB inh 10, MT1-MMP act inh 1, Vif inh -3, NR2E3 ag-1 7 and NR2E3 ag-2 1.
Screening O=C1NC(=S)N(c2ccc(F)cc2)C(=O)/C1=C\c1ccoc1 returned DAGLB inh 14, MT1-MMP act inh -30, Vif inh 4 and NR2E3 ag-1 -26.
For C[C@H]1CCC/C=C/C2C[C@H](O)CC2[C@H](O)/C=C/C(=O)O1 (stereo not given in full) the results were HCV core dimer 3, DAGLB inh 2, MT1-MMP act inh 2, Vif inh 23, NR2E3 ag-1 96* and NR2E3 ag-2 0.
O=C(OCc1ccccc1)N1CCC2CC1c1cc(N3Cc4ccccc4-n4nncc4C3)ccc12 (stereo not given) was read as DAGLB inh 1, MT1-MMP act inh -1 and NR2E3 ag-1 -114.
Screening c1ccc2c(c1)Sc1ccccc1N2CC1CN2CCC1CC2 (stereo not given) returned HCV core dimer -7, DAGLB inh 4, MT1-MMP act inh -3, Vif inh 53*, NR2E3 ag-1 -8 and NR2E3 ag-2 1.

Screens (PubChem BioAssay)
